PostGolgi yeast: phenotypic screen on post-Golgi transport, primary screen; post-Golgi transport phenotypic cell assay; inhibition, % at 10 µM; 98,000 compounds, 0.9% hits; AID 739, 2007;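 also: yeast cells grown in 1536-well plates; yeast grown about 18 h at 30C before absorbance read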
HePTP inh: inhibitors of human HePTP phosphatase, primary screen, biochemical, absorbance, leukemia target; Tyrosine-protein phosphatase non-receptor type 7 (Homo sapiens), P35236; recombinant HePTP phosphatase activity, OD absorbance; inhibition, % at 20 µM; 110,000 compounds, 0.64% hits; AID 521, 2006; in the data active = inhibition above about 50%;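 also: plate controls were vehicle for no effect and reference inhibitor for full effect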
tolC growth inh: growth inhibitors of E. coli tolC mutant, primary screen, strain BW25113 ΔtolC::kan, 384-well; OD615; growth inhibition, % at 10 µM (by protocol); 65,000 compounds, 2.2% hits;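 active = growth inhibition at or above a cutoff equal to the mean over every tested compound plus 3 SD, cut at about 60% in these data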;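 also: growth measured after 20 h incubation at 37 °C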
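signal = optical density read at 615 nm | test system = E. coli ΔtolC::kan strain BW25113 | timing = 20 h compound exposure of bacteria at 37 °C | buffer or medium = LB medium plus 50 µg/mL kanamycin | compound dosing = 10 µM final, single dose | evaluation = % inhibition of E. coli growth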
PostGolgi ctrl: growth inhibition of yeast control strain, primary screen, counter-screen for post-Golgi transport modulator project; 98,000 compounds, 5% hits; AID 738, 2007; inhibition, % at 10 µM; efflux-deficient yeast background strain, growth absorbance A615, 16 h
PLAP act: PLAP enzyme activators, biochemical, luminescence, HTS; Alkaline phosphatase, placental type (Homo sapiens), P05187; purified PLAP enzyme, luminescent substrate read-out; hits give high values; activation fold at 20 µM; 96,000 compounds, 1.2% hits; in the data active = activation fold above about 2
Target sequence (P05187 whole entry, looked up): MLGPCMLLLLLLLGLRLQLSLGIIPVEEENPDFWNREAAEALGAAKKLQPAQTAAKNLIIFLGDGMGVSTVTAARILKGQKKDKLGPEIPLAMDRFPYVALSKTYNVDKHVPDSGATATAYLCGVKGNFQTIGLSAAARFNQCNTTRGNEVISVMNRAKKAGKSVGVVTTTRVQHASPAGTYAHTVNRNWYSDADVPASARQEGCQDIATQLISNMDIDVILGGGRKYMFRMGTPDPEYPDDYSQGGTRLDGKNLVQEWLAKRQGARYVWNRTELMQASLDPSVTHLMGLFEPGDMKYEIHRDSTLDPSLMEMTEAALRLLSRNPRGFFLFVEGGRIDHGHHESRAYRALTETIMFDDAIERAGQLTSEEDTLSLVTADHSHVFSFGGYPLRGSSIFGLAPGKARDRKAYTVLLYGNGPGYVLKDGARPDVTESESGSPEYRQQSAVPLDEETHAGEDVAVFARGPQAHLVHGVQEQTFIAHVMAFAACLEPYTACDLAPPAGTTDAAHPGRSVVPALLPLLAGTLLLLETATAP
E coli WT exp: growth inhibitors of wild-type E. coli, primary screen, strain BW25113, expanded library, OD600. OD600 absorbance. growth inhibition, % at 100 µM. 98,000 compounds, 0.15% hits;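 active = growth inhibition above about 50% at one test dose, limit read from the data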;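 also: growth measured after 20 h incubation at 37 °C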
The depositor's hits bear a star; · = no result given. A selection: hits, their analogues and other compounds. The true share with any hit is near 5.4%. Rule as the data show it, unless noted: active = inhibition above about 30%; inactive = the rest.

SMILES | PostGolgi yeast | HePTP inh | tolC growth inh | PostGolgi ctrl | PLAP act | E coli WT exp
CC1(C)CC(=O)C2=C(C1)OC1=C(C(=O)CC(C)(C)C1)C2c1ccccc1OCC(=O)O | · | 9 | · | · | · | ·
COc1ccc(NC(=O)COC(=O)c2c3c(nc4ccccc24)CCCC3)cc1 | 0 | · | · | 34* | 0.8 | 1
O=C1C(C=NCc2ccncc2)=C(O)c2ccccc21 | 6 | · | · | 7 | 0.8 | -2
COc1ccc(-c2cc(C(=O)NCc3ccc(F)cc3)c3ccccc3n2)cc1OC | · | 17 | · | · | · | ·
C=CCn1c(SCC(=O)N2CCc3ccccc3C2)nc2sc(C)cc2c1=O | 0 | · | · | 50* | 0.8 | -6
O=C(Nc1ccc(Cl)cc1)NC1(C(=O)NCCCN2CCOCC2)CCCCC1 | -3 | -7 | -14 | 7 | 2.7* | 6
O=C1/C(=C\c2ccc(O)cc2O)SC(=S)N1c1ccccc1 | · | -3 | · | · | · | ·
COc1ccc(S(=O)(=O)N(CC(=O)Nc2cc(Cl)ccc2OC)Cc2ccccc2)cc1 | · | 2 | · | · | · | ·
O=C(c1ccccc1Oc1ccccc1)N1CCN(c2ccccc2F)CC1 | -2 | · | · | 33* | 1.4 | -5
Cc1cc(NC(=O)c2ccccc2F)n(-c2nc3ccccc3[nH]2)n1 | -3 | 1 | 16 | 17 | 1.1 | -8
CC1=C(C#N)c2nc(N)c(C#N)c(C)c2/C1=C\c1ccc(C)cc1 | 104* | · | · | 100* | 1.1 | -5
OC(Cn1ccnc1)c1ccc(Cl)cc1Cl (stereo not given) | 76* | 2 | -19 | 24 | 0.8 | 18
Cc1cccc(C(=O)Nc2sc3c(c2C(=O)N(C)C)CCCCC3)c1 | · | 2 | · | · | · | ·
CCOc1ccc(NC(=S)NC(NC(=O)OCc2ccccc2)C(Cl)(Cl)Cl)cc1 (stereo not given) | · | 4 | · | · | · | ·
CCSc1nnc([C@@H]2CCCN2C(=O)OC(C)(C)C)o1 | 1 | 4 | -29 | 9 | 1.4 | -3
Cc1cc(Cl)cc(C)c1OCCCCNCCO | · | 105* | · | · | · | ·
COc1nc(N(c2ccccc2)c2ccccc2)nc(-n2ccnc2)n1 | 94* | 3 | 94* | 96* | 1 | 25
O=[N+]([O-])/C=C/c1cn(Cc2ccc(F)cc2)c2ccccc12 | 36* | · | · | 80* | 1 | -3
Cc1ccnc(N2CCC(C(=O)Nc3cccc(C(F)(F)F)c3)CC2)n1 | 1 | 7 | 65* | 8 | 1.3 | 0
NCC(O)C12CC3CC(CC(C3)C1)C2 (stereo not given) | · | -6 | · | · | · | ·
COc1ccccc1-c1c(C(F)(F)F)oc2cc(OC(=O)c3ccccc3[N+](=O)[O-])ccc2c1=O | 4 | · | · | 31* | 1 | 0
Cc1cc(C)nc(N2CCC(C(=O)N3CCN(c4cc(Cl)ccc4C)CC3)CC2)n1 | -3 | 7 | 50 | 43* | 1.6 | -20
O=S(=O)(c1ccc(C2=CSC3=NCCN23)cc1)N1CCCCC1 | · | -1 | · | · | · | ·
O=C(NC(NC(=S)Nc1ccccc1I)C(Cl)(Cl)Cl)c1cccc([N+](=O)[O-])c1 (stereo not given) | · | 7 | · | · | · | ·
Cc1noc(C)c1C(=O)Nc1sc(C)c(-c2ccccc2)c1C#N | 6 | -7 | 97* | 28 | 1.4 | -4
SMILES | PostGolgi yeast | HePTP inh | tolC growth inh | PostGolgi ctrl | PLAP act | E coli WT exp
CCOc1ccc2nc(NC(=O)CN3CCC(n4nnc5cc(F)ccc54)CC3)sc2c1 | 10 | -4 | 79* | 34* | 1.8 | -13
COc1ccc(NC(=S)Nc2cc(-c3ccccc3)[nH]n2)cc1Cl | -8 | · | · | 30* | 1 | 4
CC(SC1=NCCS1)C(=O)Nc1nnc(-c2ccc(Cl)cc2)s1 (stereo not given) | 10 | · | · | 0 | 1.2 | 1
CN(C)S(=O)(=O)Oc1ccsc1C(=O)Nc1cccc(Cl)c1 | -7 | · | · | 22 | 0.8 | 1
O=c1c2ccccc2sn1-c1ccc(S(=O)(=O)N2CCCC2)cc1 | 8 | 8 | -5 | 3 | 1.1 | -3
Cc1cc(N2CC(C)OC(C)C2)n2c(nc3ccccc32)c1C#N (stereo not given) | · | 7 | · | · | · | ·
O=C(CSc1nc2ccccc2o1)Nc1ccccc1Br | · | 11 | · | · | · | ·
Nc1nc(Nc2ccccc2)nc2ccccc12 | -10 | 5 | 35 | 3 | 0.8 | 48
Cc1ccc(-c2cc(C(F)F)nc(NCC3CCCO3)n2)cc1 (stereo not given) | 7 | 6 | 17 | 32* | · | 2
COC(CNC(=O)c1cccc2c1C(=O)N(Cc1cccnc1)C2)OC | 2 | · | · | -14 | 0.9 | 3
N#Cc1c(N)nc(SCc2ccccc2)c(C#N)c1-c1ccco1 | 7 | -11 | 2 | 37* | 0.9 | -5
CCCCC(=O)NC(Nc1nc(C2CC2)cs1)(C(=O)OCC)C(F)(F)F (stereo not given) | -1 | 5 | 25 | 36* | 1.1 | 2
CCOc1cccc(C2C(C(=O)Nc3ccccc3C)=C(C)NC3=C2C(=O)CCC3)c1 (stereo not given) | · | -1 | · | · | · | ·
CCN(CC)CCCCOc1cccc(OC)c1 | · | 4 | · | · | · | ·
O=C(Nc1nc(SCc2ccc(F)cc2)ns1)c1ccco1 | · | · | 81* | · | · | ·
CCOC(=O)C1CCCCN1C(=O)CCc1c(C)nc2cc(-c3ccccc3)nn2c1C (stereo not given) | 3 | 7 | 17 | 77* | 1.5 | -4
O=C1C(=O)N(CN2CCN(CN3C(=O)C(=O)c4ccccc43)C2)c2ccccc21 | · | -14 | · | · | · | ·
O=C1CC(N2CCN(c3nc4ccccc4s3)CC2)C(=O)N1Cc1cccs1 (stereo not given) | 93* | 11 | 16 | 102* | 1.5 | -1
CCOC(=O)CSc1nnc(Cc2ccc(OC)cc2)n1-c1ccccc1 | -5 | · | · | 1 | 1.3 | 1
Cc1ccc(NC(=O)CCC(=O)NNC(=O)c2cccs2)cc1C | -3 | · | · | -7 | 2* | 1
c1ccc2c(c1)[nH]c1c(N3CCOCC3)ncnc12 | 10 | 1 | 0 | 7 | 0.8 | 6
COc1ccc(-c2nc(N)nc(C)c2Oc2ccccc2Br)c(O)c1 | 56* | 6 | 35 | 79* | 1.5 | 5
COc1ccc(C(=O)NC2CCC(CC3CCC(NC(=O)c4ccc(OC)c(OC)c4)CC3)CC2)cc1OC (stereo not given) | · | -3 | · | · | · | ·
O=C(CSc1ncn(-c2ccccc2)n1)Nc1nc2c(s1)CCCC2 | -2 | 28 | 61* | 46* | 1 | -4
O=C1CCCc2ccccc2N1Cc1ccc(Cl)cc1 | 7 | · | · | 22 | 0.7 | 9
COC(=O)c1c(C)nc(C)c2c(=O)oc3ccccc3c12 | -4 | 13 | 8 | 42* | 0.9 | -1

From PubChem
